In publication PMC4372299 (Molecular imaging and biology : MIB : the official …, 2014):

Legend:
TSPO [1] = molecular target: TSPO (Mus musculus, UniProt P50637); test: Dynamic PET accumulation and displacement of [18F]VUIIS1008 in healthy mice; assay type: in vivo
TSPO [2] = settings: cited from earlier work; for enhancement in binding affinity compared to DPA-714: TSPO affinity vs DPA-714
TSPO [3] = molecular target: T1, TSPO (Rattus norvegicus, UniProt P16257); test: Pre-blocking PET study with non-radioactive VUIIS1008 in C6 glioma-bearing rats; assay type: in vivo; settings: pre-blocking with VUIIS1008 10 mg/kg, range of 2 rats
In short: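 In C6 glioma-bearing Wistar rats, the non-radioactive ligand (10 mg/kg i.v.) was given 5 min before a radiotracer bolus (1.2 ± 0.2 mCi via jugular catheter). Dynamic PET ran for 60 min with a metabolite-corrected arterial input function. Tumour and contralateral normal-brain TACs were fitted to a 2-tissue, 4-parameter model, and the range from 2 rats is reported.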

TSPO [4] = molecular target: T1, TSPO; test: Dynamic PET with compartmental modeling in C6 glioma-bearing rats; assay type: in vivo; settings: for K1 / k2 / k3 / k4: 2-tissue 4-parameter model, n = 5, Mean ± SEM; for %ID/cc (90 min) / K1/k2 / VT=(K1/k2)(1+k3/k4) / k3/k4 (binding potential): C6-glioma bearing rats n = 5, Mean ± SEM
In short: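 Male Wistar rats (10 weeks, ~300 g) were implanted with 1.0 × 10⁵ C6 cells in the right hemisphere 2 weeks before imaging, then catheterised and localised by T₂ MRI. Radiotracer 1.2 ± 0.2 mCi was given as a jugular bolus for 90-min dynamic PET with CT attenuation correction. Arterial input was TLC metabolite-corrected. Tumour and contralateral-brain TACs were fitted with 1- and 2-tissue models to give K₁–k₄, V_T and BP_ND.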

[5] = challenger 10 mg/kg at scan mid-point (30 min)

## CCc1cc(CC)n2nc(-c3ccc(OCCF)cc3)c(CC(=O)N(CC)CC)c2n1 [VUIIS1008, 2-(5,7-diethyl-2-(4-(2-fluoroethoxy)phenyl)pyrazolo[1,5-a]pyrimidin-3-yl)-N,N-diethylacetamide]
TSPO [1]; [5]
  displacement of [18F]VUIIS1008 from myocardium and lung tissue: rapid and significant displacement
  displacement of [18F]VUIIS1008 from renal tissue: partial displacement
TSPO [2]
  enhancement in binding affinity compared to DPA-714: 36 fold
TSPO [2]; read-out: Ki (binding affinity), TSPO
  Ki: 0.3 nM

## CCc1cc(CC)n2nc(-c3ccc(OCC[18F])cc3)c(CC(=O)N(CC)CC)c2n1 [[^18F]VUIIS1008, 2-(5,7-diethyl-2-(4-(2-[^18F]fluoroethoxy)phenyl)pyrazolo[1,5-a]pyrimidin-3-yl)-N,N-diethylacetamide]
TSPO [1]; dynamic PET
  binding reversibility in healthy, TSPO-rich tissues: reversible binding
TSPO [3]; normal brain
  K1/k2: 0.059 – 0.061
  VT=(K1/k2)(1+k3/k4): 0.380 – 0.615
  k3/k4 (binding potential): 4.888 – 13.507
TSPO [3]; tumor
  K1/k2: 0.124 – 0.143
  VT=(K1/k2)(1+k3/k4): 0.618 – 0.767
  k3/k4 (binding potential): 3.972 – 4.368
TSPO [4]; C6 glioma-bearing rats
  VT ratio between tumor and normal brain: 6.0
TSPO [4]; C6 glioma-bearing rats, n = 6
  clearance of tracer from plasma: cleared rapidly
TSPO [4]; normal brain
  K1: 0.881 ± 0.392
  k2: 2.078 ± 1.666
  k3: 0.172 ± 0.070
  k4: 0.037 ± 0.004
  %ID/cc (90 min): 0.103 ± 0.031 %ID/cc
  K1/k2: 0.86 mL/g
  VT=(K1/k2)(1+k3/k4): 4.210 ± 1.612
  k3/k4 (binding potential): 4.435 ± 1.387
TSPO [4]; normal brain, listed as 18F-VUIIS1008
  K1/k2: 0.855 ± 0.325 mL/g
TSPO [4]; tumor (C6 glioma)
  K1: 0.709 ± 0.306
  k2: 0.442 ± 0.101
  k3: 0.113 ± 0.013
  k4: 0.009 ± 0.002
TSPO [4]; tumor
  %ID/cc (90 min): 0.310 ± 0.051 %ID/cc
  K1/k2: 1.90 mL/g
  VT=(K1/k2)(1+k3/k4): 25.224 ± 10.035
  k3/k4 (binding potential): 12.63
TSPO [4]; tumor, listed as 18F-VUIIS1008
  K1/k2: 1.902 ± 0.816 mL/g
  k3/k4 (binding potential): 12.634 ± 1.406
TSPO [2]
  enhancement in binding affinity compared to DPA-714: approximately 36 fold
